Results on 16 compounds are retold here after PubChem BioAssay.

The source made the active and inactive calls.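 How the source made its calls, unless noted: active means GFP response above 150% of the DMSO level; inconclusive means fewer than 70 events counted for a yeast strain; inactive means the rest.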

Experiment [1] is described as follows: RPL19A-GFP modulators, yeast TOR pathway, confirmation, cell-based, S. cerevisiae, flow cytometry, cherry picks, mother/daughter gates (AID 2270;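 active means GFP response below 50% of the DMSO control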). The following applies: S. cerevisiae RPL19A-GFP strain, 3 h, at 10 µM, stronger effect = lower value, 100 = same GFP as DMSO wells.
Experiment [2] can be described thus: LAP4-GFP expression modulators in yeast, confirmation, cell-based, cherry picks, flow cytometry, mother/daughter gates (AID 2271;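 active means GFP response above 150% of the DMSO control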;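 further: ratio of sample to DMSO plate mean so 100% equals DMSO level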). Particulars: S. cerevisiae LAP4-GFP strain, 3 h, at 10 µM, stronger effect = higher value, 100 means same as DMSO control. The essentials:
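Measured by: GFP by flow cytometry. Test system: GFP-fusion yeast strain. Input: yeast cells seeded at OD600 of 0.2. Timing: 30 °C, 3 h compound incubation, rotating. Buffer or medium: synthetic complete medium for yeast. Benchmarks: DMSO-only negative wells, rapamycin 400 ng/mL positive wells. Compound: 10 µM single dose.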
In general terms: In flow cytometry, cells or beads pass a laser one at a time.

Experiment [3] can be described thus: modulators of MEP2-GFP levels in yeast, confirmation, S. cerevisiae, flow cytometry GFP, cherry picks (AID 2272;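 active means GFP response above 150% of the DMSO control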;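 further: ratio of well signal to plate DMSO mean so 100% equals DMSO level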). The following applies: S. cerevisiae MEP2-GFP strain, 3 h, at 10 µM, stronger effect = higher value.
Experiment [4] can be described thus: AGP1-GFP expression modulators, hit retest, confirmation, cell-based, flow cytometry, S. cerevisiae, cherry picks (AID 2273).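 Further: median GFP channel fluorescence over the whole cell population gate.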 The following applies: S. cerevisiae AGP1-GFP strain, 3 h, at 10 µM.
Experiment [5] can be described thus: modulators of CIT2-GFP expression in yeast, confirmation, S. cerevisiae, GFP fusion, cherry picks, mother/daughter gates (AID 2274). Particulars: S. cerevisiae CIT2-GFP strain, flow cytometry, 3 h, at 10 µM, stronger effect = higher value.
[6] abbreviates: measured here: daughter cell gate.
The mark [7] stands for this setting: measured here: mother cell gate.
Where [8] appears, read: measured here: daughter cell gate response.
[9] abbreviates: measured here: mother cell gate response.

Take `O=C(NC(c1ccccc1)C(Cl)Cl)c1ccccc1` (stereo unspecified): the GFP response vs DMSO in experiment [1] is 94.7% (inactive); in experiment [1] (setting [6]), 98.4%; in experiment [1] (setting [7]) it was 92.9%; in experiment [3] it was 128% (inactive). The figures for the GFP response relative to DMSO in experiment [2], in experiment [2] (setting [8]) and in experiment [2] (setting [9]) were 97.7% (inactive), 104% and 93.4%, respectively. Moreover, the GFP response, % of DMSO in experiment [4] was 125% (inactive); in experiment [5], 107% (inactive); in experiment [5] (setting [6]), 108%; in experiment [5] (setting [7]) it was 106%.

With `CCn1c(=O)c(C(=O)Nc2nc3ccccc3[nH]2)c(O)c2ccccc21`, the GFP response vs DMSO in experiment [1] was 82.3% (inactive); in experiment [1] (setting [6]), 87.3%; in experiment [1] (setting [7]) it was 67%; in experiment [3], 159% (inactive). Further, the figures for the GFP response relative to DMSO in experiment [2], in experiment [2] (setting [8]) and in experiment [2] (setting [9]) were 169% (active), 109% and 185%, respectively. The GFP response, % of DMSO is 96.2% (inactive) in experiment [4], 128% (inactive) in experiment [5], 99.1% in experiment [5] (setting [6]) and 109% in experiment [5] (setting [7]).

Regarding `O=C(Oc1oc(-c2ccco2)nc1C=Nc1ccccc1)c1ccoc1`, the GFP response vs DMSO in experiment [1] was 99.6% (inactive); in experiment [1] (setting [6]) it was 99.8%; in experiment [1] (setting [7]), 96.9%; in experiment [3] it was 108% (inactive). Moreover, the values for the GFP response relative to DMSO in experiment [2], in experiment [2] (setting [8]) and in experiment [2] (setting [9]) were 198% (active), 172% and 198%, respectively. Moreover, the GFP response, % of DMSO in experiment [4] was 98.2% (inactive); in experiment [5], 98.6% (inactive); in experiment [5] (setting [6]) it was 103%; in experiment [5] (setting [7]) it was 91.5%.

`CCOC(=O)c1ccc(NC(=O)c2ccc3c(c2)C(=O)N(Cc2cccnc2)C3=O)cc1`: the GFP response vs DMSO in experiment [1] was 100% (inactive); in experiment [1] (setting [6]), 99.6%; in experiment [1] (setting [7]) it was 100%; in experiment [3], 102% (inactive). The GFP response relative to DMSO is 94.1% (inactive) in experiment [2], 96% in experiment [2] (setting [8]) and 94% in experiment [2] (setting [9]). The GFP response, % of DMSO in experiment [4] is 99.3% (inactive); in experiment [5] it was 99.7% (inactive); in experiment [5] (setting [6]), 101%; in experiment [5] (setting [7]), 98.5%.

Consider `COc1ccc(OC(=O)c2cccc(S(=O)(=O)N3CCCC3)c2)cc1`, for which the GFP response vs DMSO in experiment [1] was 96.6% (inactive); in experiment [1] (setting [6]), 95.4%; in experiment [1] (setting [7]) it was 96.1%; in experiment [3], 105% (inactive). The values for the GFP response relative to DMSO in experiment [2], in experiment [2] (setting [8]) and in experiment [2] (setting [9]) were 90.2% (inactive), 91.2% and 89.7%, respectively. For the same compound, the GFP response, % of DMSO in experiment [4] is 96.4% (inactive); in experiment [5], 103% (inactive); in experiment [5] (setting [6]), 103%; in experiment [5] (setting [7]) it was 101%.

`Cc1c(N2C(=O)/C(=C\c3ccccc3O)SC2=S)c(=O)n(-c2ccccc2)n1C`: the GFP response vs DMSO in experiment [1] is 101% (inactive); in experiment [1] (setting [6]), 96%; in experiment [1] (setting [7]) it was 98.3%; in experiment [3], 102% (inactive). Also, the results for the GFP response relative to DMSO in experiment [2], in experiment [2] (setting [8]) and in experiment [2] (setting [9]) were 134% (inactive), 130% and 137%, respectively. For the same compound, the GFP response, % of DMSO in experiment [4] is 93.2% (inactive); in experiment [5], 105% (inactive); in experiment [5] (setting [6]), 109%; in experiment [5] (setting [7]), 95.6%.

For `COC(=O)c1sc(-c2ccc(C(C)(C)C)cc2)cc1NC(=O)CCC(=O)O`, the GFP response vs DMSO is 98.6% (inactive) in experiment [1], 97.3% in experiment [1] (setting [6]), 98.9% in experiment [1] (setting [7]) and 100% (inactive) in experiment [3]. In addition, the GFP response relative to DMSO was 98.7% (inactive) in experiment [2], 95.6% in experiment [2] (setting [8]) and 100% in experiment [2] (setting [9]). In addition, the GFP response, % of DMSO is 95.4% (inactive) in experiment [4], 97.8% (inactive) in experiment [5], 96.5% in experiment [5] (setting [6]) and 98.7% in experiment [5] (setting [7]).

In the case of `Cc1nnc(OCc2nc3ccccc3n2C)c2ccccc12`, the GFP response vs DMSO in experiment [1] was 101% (inactive); in experiment [1] (setting [6]), 102%; in experiment [1] (setting [7]) it was 101%; in experiment [3] it was 99.5% (inactive). Also, the GFP response relative to DMSO in experiment [2] was 98.8% (inactive); in experiment [2] (setting [8]), 93.6%; in experiment [2] (setting [9]), 100%. The GFP response, % of DMSO in experiment [4] was 94.3% (inactive); in experiment [5], 96.4% (inactive); in experiment [5] (setting [6]), 96.4%; in experiment [5] (setting [7]) it was 95.6%.

Consider `O=C(NC(=S)NNC(=O)[C@H]1C[C@@H]1c1ccccc1)c1cccc(F)c1`, for which the GFP response vs DMSO in experiment [1] was 111% (inactive); in experiment [1] (setting [6]) it was 115%; in experiment [1] (setting [7]), 110%; in experiment [3], 135% (inactive). The GFP response relative to DMSO was 150% (active) in experiment [2], 144% in experiment [2] (setting [8]) and 147% in experiment [2] (setting [9]). Further, the GFP response, % of DMSO in experiment [4] was 109% (inactive); in experiment [5], 137% (inactive); in experiment [5] (setting [6]) it was 141%; in experiment [5] (setting [7]), 127%.

Consider `C/C(=N\NC(=O)c1nonc1N)c1cccs1`, for which the GFP response vs DMSO in experiment [1] was 98.2% (inactive); in experiment [1] (setting [6]), 98.8%; in experiment [1] (setting [7]) it was 98.1%; in experiment [3], 99.5% (inactive). Further, the results for the GFP response relative to DMSO in experiment [2], in experiment [2] (setting [8]) and in experiment [2] (setting [9]) were 102% (inactive), 99.3% and 100%, respectively. For the same compound, the GFP response, % of DMSO in experiment [4] was 94.5% (inactive); in experiment [5] it was 99.3% (inactive); in experiment [5] (setting [6]), 98.3%; in experiment [5] (setting [7]), 98%.

For the compound `O=C(O)CCc1ccc(-c2ccccc2)o1`, the GFP response vs DMSO in experiment [1] was 94.4% (inactive); in experiment [1] (setting [6]), 92.6%; in experiment [1] (setting [7]) it was 96.4%; in experiment [3], 96.2% (inactive). For the same compound, the GFP response relative to DMSO was 139% (inactive) in experiment [2], 138% in experiment [2] (setting [8]) and 138% in experiment [2] (setting [9]). In addition, the GFP response, % of DMSO in experiment [4] is 93.1% (inactive); in experiment [5] it was 94% (inactive); in experiment [5] (setting [6]) it was 95.4%; in experiment [5] (setting [7]), 92.6%.

With `O=c1cnnc(SCc2ccc([N+](=O)[O-])cc2)[nH]1`, the GFP response vs DMSO in experiment [1] is 97.4% (inactive); in experiment [1] (setting [6]), 99.1%; in experiment [1] (setting [7]), 96.2%; in experiment [3], 105% (inactive). Also, the GFP response relative to DMSO in experiment [2] is 102% (inactive); in experiment [2] (setting [8]) it was 101%; in experiment [2] (setting [9]), 100%. For the same compound, the GFP response, % of DMSO in experiment [4] was 96% (inactive); in experiment [5] it was 98.3% (inactive); in experiment [5] (setting [6]), 99.1%; in experiment [5] (setting [7]) it was 98.5%.

Take `O=C1Nc2ccc(Br)cc2/C1=C/C(=O)c1ccc2c(c1)OCO2`: the GFP response vs DMSO in experiment [1] was 101% (inactive); in experiment [1] (setting [6]), 99.4%; in experiment [1] (setting [7]), 98.9%; in experiment [3] it was 105% (inactive). Also, the GFP response relative to DMSO in experiment [2] was 125% (inactive); in experiment [2] (setting [8]) it was 117%; in experiment [2] (setting [9]), 130%. Besides, the GFP response, % of DMSO in experiment [4] was 94.5% (inactive); in experiment [5], 101% (inactive); in experiment [5] (setting [6]) it was 101%; in experiment [5] (setting [7]), 96.1%.

As to `Cc1cc(NCCN2CCOCC2)n2nc(C)c(-c3ccccc3)c2n1`, the GFP response vs DMSO was 98.8% (inactive) in experiment [1], 99.1% in experiment [1] (setting [6]), 97.4% in experiment [1] (setting [7]) and 102% (inactive) in experiment [3]. Further, the GFP response relative to DMSO in experiment [2] was 100% (inactive); in experiment [2] (setting [8]), 95%; in experiment [2] (setting [9]) it was 99.5%. Also, the GFP response, % of DMSO was 95.2% (inactive) in experiment [4], 92.1% (inactive) in experiment [5], 94.6% in experiment [5] (setting [6]) and 91% in experiment [5] (setting [7]).

As to `O=[N+]([O-])c1ccc(Sc2ccccc2)nc1`, the GFP response vs DMSO in experiment [1] is 97.8% (inactive); in experiment [1] (setting [6]), 97.3%; in experiment [1] (setting [7]), 98%; in experiment [3], 108% (inactive). The GFP response relative to DMSO in experiment [2] was 104% (inactive); in experiment [2] (setting [8]), 104%; in experiment [2] (setting [9]) it was 105%. The GFP response, % of DMSO in experiment [4] is 105% (inactive); in experiment [5], 101% (inactive); in experiment [5] (setting [6]) it was 101%; in experiment [5] (setting [7]) it was 103%.

Consider `Cc1ccc(/C=N/Nc2ncc(Cl)cc2Cl)s1`, for which the GFP response vs DMSO is 86.7% (inactive) in experiment [1], 62.7% in experiment [1] (setting [6]), 78.2% in experiment [1] (setting [7]) and 115% (inactive) in experiment [3]. In addition, the GFP response relative to DMSO in experiment [2] is 331% (active); in experiment [2] (setting [8]), 202%; in experiment [2] (setting [9]), 317%. The GFP response, % of DMSO in experiment [4] is 81.8% (inactive); in experiment [5] it was 107% (inactive); in experiment [5] (setting [6]) it was 95.4%; in experiment [5] (setting [7]) it was 98.5%.
